Source: PubChem BioAssay (The Scripps Research Institute Molecular Screening Center)
A selection: hits, their analogues and other compounds. The true share with any hit is near 1.8%.
CHRM4 PAM: positive allosteric modulators of human muscarinic M4 receptor; P08173; CHO-K1 hM4/Gqi5, Fluo-8 calcium fluorescence, ACh EC20; 0% = ACh EC20, 100% = maximal ACh; activation, % at 3 µM; 0.4% of 360,000 active; AID 624126;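 active = activation above its plate's cutoff, the mean activation of sample wells plus 3 SD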
M4 ag: agonists of human muscarinic M4 receptor (CHRM4); CHO-K1 hM4/Gqi5, Fluo-8 calcium fluorescence; vehicle 0%, full acetylcholine response 100%; 0.14% of 360,000 active; activation, % at 3 µM;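 active = activation above the run mean over all test wells plus 3 SD, cut at about 32% in these data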;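 also: peak over basal fluorescence ratio per well then scaled between controls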
CHRM5 PAM: potentiates acetylcholine response at human M5 receptor. P08912. CHO-K1 hM5, Fluo-8 calcium, ACh EC20 PAM; 0% = ACh EC20, 100% = ACh EC100. activation, % at 3 µM. 0.3% of 360,000 active. AID 624038;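 active = activation above the run cutoff, the mean activation of all test compounds plus 3 SD, cut at about 18% in these data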
Target sequence (P08912 whole entry, looked up): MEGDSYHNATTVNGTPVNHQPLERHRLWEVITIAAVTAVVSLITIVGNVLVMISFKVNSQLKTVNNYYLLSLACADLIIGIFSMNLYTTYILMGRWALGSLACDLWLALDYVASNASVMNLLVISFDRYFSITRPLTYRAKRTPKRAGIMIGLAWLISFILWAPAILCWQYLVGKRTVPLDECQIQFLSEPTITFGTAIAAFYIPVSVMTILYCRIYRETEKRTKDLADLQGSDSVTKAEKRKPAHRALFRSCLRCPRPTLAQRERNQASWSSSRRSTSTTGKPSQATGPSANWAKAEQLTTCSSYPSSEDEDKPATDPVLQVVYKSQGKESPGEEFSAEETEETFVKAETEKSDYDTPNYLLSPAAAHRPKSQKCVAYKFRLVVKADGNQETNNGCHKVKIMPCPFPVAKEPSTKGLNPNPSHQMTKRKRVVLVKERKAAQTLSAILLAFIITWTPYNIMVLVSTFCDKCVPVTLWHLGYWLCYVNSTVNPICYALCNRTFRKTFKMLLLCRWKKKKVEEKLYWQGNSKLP
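Replicates: One well per compound, no replicates | System: Human M5 receptor in CHO-K1 cells | Benchmarks: Low control EC20 acetylcholine (0%), high control EC100 acetylcholine (100%) | Probe or stimulus: Acetylcholine, EC20 level | Times: Fluo-8 loading 80 min at 37 °C plus 30 min room temperature | Signal: Intracellular calcium via Fluo-8 fluorescence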
CHRM5 antagonist: blocks acetylcholine activation of human M5 receptor | AID 624040 | 0.59% of 360,000 active | CHO-hM5 cells, Fluo-8 calcium fluorescence, ACh EC80 | inhibition, % at 3 µM;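 active = inhibition above a per-plate cutoff, the mean of that plate's test compounds plus 3 SD, cut at about 27% in these data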
CHRM5 agonist: agonists of human muscarinic M5 receptor (CHRM5) | P08912 | CHO-K1 hM5 cells, Fluo-8 calcium fluorescence; 0% DMSO wells, 100% maximal acetylcholine response | activation, % at 3 µM | 0.19% of 360,000 active | AID 624037;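 active = activation above the run's mean over test compounds plus 3 SD, cut at about 23% in these data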;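 also: signal is peak over basal fluorescence ratio across the kinetic read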
CHRM4 antagonist: blocks acetylcholine activation of human M4 receptor. P08173. CHO-hM4 cells, ACh EC80, Fluo-8 calcium fluorescence. inhibition, % at 3 µM. 0.73% of 360,000 active;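 active = inhibition above its plate's cutoff, the mean inhibition of sample wells plus 3 SD, cut at about 27% in these data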
Each line names hits and unclear results; the compound was inactive in the other large screens; ! = not active in a repeat.

COc1ccc(CN(CCCn2cnc3c(OC)ncnc32)CCCn2cnc3c(OC)ncnc32)cc1	none
COC(=O)CCCN1C(=O)NC(c2ccc(-c3ccccc3)cc2)C(C(=O)OCc2ccccc2)=C1C (configuration not stated)	none
Cc1ccc(S(=O)(=O)N[C@H](CNCc2ccccc2)C(C)C)cc1	none
COC(=O)C(C(=O)OC)c1ccccc1NS(=O)(=O)c1c(C)cc(C)cc1C	none
CCOC(=O)C(=O)Nc1nnc(Cc2ccc(OC)c(OC)c2)s1	none
N#C/C(=C\c1ccc(N2CCOCC2)o1)C(=O)Nc1ccc(O)cc1	CHRM5 agonist 24.3
O=C(NC1CCCCC1)N(c1ccccc1)c1nnc(-c2cccc([N+](=O)[O-])c2)s1	none
Cc1oc2c(c(=O)c1C)C(=O)CC(c1ccccc1)C2 (configuration not stated)	CHRM5 antagonist 42.9
COc1ccc(-c2cnc3c(NC=O)cc(-c4ccccc4OC)cn23)cc1OC	none
CN(CCCCCCCCC(=O)/C=N/O)Cc1ccccc1	CHRM4 antagonist 72.6
CC1Oc2ccccc2N(CC(=O)NC2CC2)C1=O (configuration not stated)	none
Nc1nc(N2CCCCC2)nc2ccccc12	none
COc1ccccc1C(CNC(=O)c1cccc(NS(=O)(=O)c2ccc(C)c(F)c2)c1)N(C)C (configuration not stated)	CHRM5 antagonist 66
Cc1cc(C)c2c(N)c(C(=O)Nc3ccc(F)cc3)sc2n1	CHRM4 PAM 27
Cc1ccc(N2C(=O)CSC2c2c(F)cccc2Cl)cc1 (configuration not stated)	CHRM5 antagonist 68, CHRM4 antagonist 86
CCn1cc(C=O)c2cc(S(=O)(=O)N3CCOCC3)ccc21	CHRM4 antagonist 26.4
O=C(NCCCN1CCCC1)c1ccc2c(c1)N(Cc1ccc(F)cc1)C(=O)c1ccccc1S2=O (configuration not stated)	none
Fc1ccc2[nH]c3c(NCc4ccccc4)ncnc3c2c1	CHRM5 antagonist 36.6
CCNC(=O)C1(C)CCN(Cc2ccc(C#N)cc2)C1 (configuration not stated)	none
O=C(O)CSc1nnc2c(n1)[nH]c1ccccc12	CHRM5 antagonist 34.4
CC(=O)[C@@]1(O)CC[C@H]2[C@@H]3C[C@H](C)C4=CC(=O)CC[C@]4(C)[C@H]3CC[C@@]21C	CHRM4 antagonist 32.8
Cc1cccc(C)c1-n1cccc1/C=C1/C(=N)N2C(=NC1=O)SN=C2S(C)(=O)=O	none
Cc1ccc(C(c2sc3nc(C)nn3c2O)N2CCN(c3ccccc3F)CC2)cc1 (configuration not stated)	CHRM5 PAM 19
O=c1[nH]c(-c2ccccc2)nc(CN2CCCCC2)c1O	CHRM4 PAM 21
Cc1cc(Cl)cc(Cl)c1OCCN1CCCC1	CHRM5 PAM 24
O=C(Nc1ccc(Cl)cc1)Nc1nnc(CSCc2ccccc2)s1	CHRM4 PAM 29
c1csc(CNc2nc(NCC3CCCCC3)c3sccc3n2)c1	CHRM4 antagonist 27.1
Nc1ncnc(Nc2ccc(F)c(Cl)c2)n1	CHRM4 PAM 12
CCOC(=O)/C=c1/s/c(=C/c2ccc3cc(OC)ccc3c2)c(=O)n1CC(=O)NCc1ccc2c(c1)OCO2	CHRM5 antagonist 38, CHRM5 agonist 39
CN(C)c1ccc(/C=C/C(=O)c2cccnc2)cc1	M4 ag 39.1, CHRM5 agonist 106.8
O=C(NCc1ccco1)c1cccc(NS(=O)(=O)c2cccc(F)c2)c1	none
CC1Cc2ccccc2N1S(=O)(=O)c1cnc[nH]1 (configuration not stated)	CHRM5 PAM 43.4
Cc1cccc(Nc2nnc(SCC(=O)Nc3cccnc3Cl)s2)c1	none
CC(C)CC1C(=O)N(Cc2cn(CC3CCCCC3)nn2)CCS(=O)(=O)N1Cc1ccc(-c2cccc(C#N)c2)cc1 (configuration not stated)	none
CCCCNC(=O)CN1C(=O)CSc2ccc(S(=O)(=O)N3CCOCC3)cc21	none
C1CCC(C(CC2CCCCN2)C2CCCCC2)CC1 (configuration not stated)	CHRM4 antagonist 34.7!
CCOC(=O)N1CCC(NC(=O)c2cc3c(-c4cccc(OC)c4)nn(C)c3s2)CC1	CHRM4 PAM 19
O=C1c2cccc3c(N4CCCCC4)ccc(c23)C(=O)N1c1cccc(O)c1	M4 ag 41.1, CHRM5 antagonist 36.9, CHRM5 agonist 141.2, CHRM4 antagonist 36.1
Nc1[nH]nc2nc(N3CCCC3)nc(-c3ccccc3)c12	CHRM5 PAM 25
NC(Cc1ccc(C(F)(F)F)cc1)c1csc(Nc2nccc(C(F)(F)F)n2)n1 (configuration not stated)	none
Cc1cc(C)c(C#N)c(Sc2nc(C)c([N+](=O)[O-])c(C)c2C#N)n1	CHRM4 PAM 41.5, CHRM4 antagonist 34.0
COc1cccc(NC(=O)CN2C(=O)C(c3ccc(C)cc3)=NC23CCCCCC3)c1	none
CCN1CCN(CCNC(=O)c2ccc(/C=C3/Sc4ccccc4N(Cc4ccccc4C)C3=O)cc2)CC1	M4 ag 33
Cc1noc(C)c1C(=O)Nc1ccc(S(=O)(=O)N2CCCCC2)cc1	CHRM4 PAM 16
CC(C)CNC(=O)COC(=O)C1c2ccccc2Oc2ccccc21	none
CCOC(=O)N1CCN(C(=O)C[C@@H]2C[C@@]3(C(=O)OC)CCCCC=C3N(CCc3ccc(OC)c(OC)c3)C2=O)CC1	none
Cn1nc(C(=O)NCCN2CCOCC2)c2ccccc2c1=O	none
Cc1ccc(Cl)cc1NC(=O)CSc1sc2c(O)cc(=O)[nH]c2c1C#N	none
CC(=O)N1c2ccccc2Sc2ccccc21	none
CC(=O)OCC1OC(n2cc(F)c(=O)[nH]c2=O)C(OC(C)=O)C1OC(C)=O (configuration not stated)	none
CCOC(=O)C1(C)CCCN1C(=O)c1ccc(OC)cc1 (configuration not stated)	none
CCN(CC)S(=O)(=O)c1ccc(NC(=O)Nc2cccc(C(F)(F)F)c2)cc1	CHRM5 antagonist 29.8
COc1cccc(CN(C)C(=O)c2cccc(S(=O)(=O)NCc3ccccc3)c2)c1OC	none
Cc1ccc(S(=O)(=O)N2CCC(=O)N([C@H](COCc3ccc(Cl)cc3)C(C)C)CC2)cc1	none
